Test results from ChEMBL document CHEMBL1131092, “Prodrugs of anthracyclines for use in antibody-directed enzyme prodrug therapy” (J Med Chem, 1998).

Assays:
[1] = Half life period at 200 ug/mL concentration of prodrug in the presence of 0.1 ug/mL Beta-glucuronidase (Escherichia coli) in phosphate buffer; conditions: in vitro
[2] = system: L1210; assay: Inhibitory activity was measured against murine L1210 leukemia cells.; format: functional, cell-based; conditions: Mus musculus
Outline: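 Exponentially growing L1210 cells in RPMI were exposed to a range of concentrations for 72 h (37 °C, 5% CO2), with quadruplicate wells and medium-only controls. MTT (2.5 mg/mL in PBS) was added at 65 h, and formazan was dissolved in DMSO after 7 more h. IC50 is 50% growth inhibition versus untreated control; replicate CV <15%.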

[3] = system: Escherichia coli; assay: Half life period at 200 ug/mL concentration of prodrug in the presence of 1 ug/mL Beta-glucuronidase (Escherichia coli) in phosphate buffer; conditions: in vitro

SMILES | T1/2 [1] [min] | IC50 [2] [µM] | T1/2 [3] [min]
COc1cccc2c1C(=O)c1c(O)c3c(c(O)c1C2=O)C[C@@](O)(C(=O)CO)C[C@@H]3O[C@H]1C[C@@H](NC(=O)OCc2cc(F)ccc2O[C@@H]2O[C@@H](C(=O)O)[C@@H](O)[C@H](O)[C@@H]2O)[C@H](O)[C@H](C)O1 | 30 | 31 | –
COc1cccc2c1C(=O)c1c(O)c3c(c(O)c1C2=O)C[C@@](O)(C(C)=O)C[C@@H]3O[C@H]1C[C@H](N)[C@H](O)[C@H](C)O1 [DAUNORUBICIN] | – | 0.03 | –
COc1cccc2c1C(=O)c1c(O)c3c(c(O)c1C2=O)C[C@@](O)(C(=O)CO)C[C@@H]3O[C@H]1C[C@@H](NC(=O)OCc2ccc(O[C@@H]3O[C@@H](C(=O)O)[C@@H](O)[C@H](O)[C@@H]3O)c(Cl)c2)[C@H](O)[C@H](C)O1 | 55 | 17 | –
COc1cccc2c1C(=O)c1c(O)c3c(c(O)c1C2=O)C[C@@](O)(C(=O)CO)C[C@@H]3O[C@H]1C[C@@H](NC(=O)OCc2cc([N+](=O)[O-])ccc2O[C@@H]2O[C@@H](C(=O)O)[C@@H](O)[C@H](O)[C@@H]2O)[C@H](O)[C@H](C)O1 | 216 | 16.6 | –

Further lines, results first:

T1/2 [1] [min] | IC50 [2] [µM] | T1/2 [3] [min] | SMILES
26 | 8.8 | – | COc1cccc2c1C(=O)c1c(O)c3c(c(O)c1C2=O)C[C@@](O)(C(=O)CO)C[C@@H]3O[C@H]1C[C@@H](NC(=O)OCc2ccc(O[C@@H]3O[C@@H](C(=O)O)[C@@H](O)[C@H](O)[C@@H]3O)c(F)c2)[C@H](O)[C@H](C)O1
> 240 | 16.6 | 30 | COc1cccc2c1C(=O)c1c(O)c3c(c(O)c1C2=O)C[C@@](O)(C(=O)CO)C[C@@H]3O[C@H]1C[C@@H](NC(=O)OCc2cc(Cl)ccc2O[C@@H]2O[C@@H](C(=O)O)[C@@H](O)[C@H](O)[C@@H]2O)[C@H](O)[C@H](C)O1
– | > 10 | – | COc1cccc2c1C(=O)c1c(O)c3c(c(O)c1C2=O)C[C@@](O)(C(C)=O)C[C@@H]3O[C@H]1C[C@@H](NC(=O)OCc2ccc(O[C@@H]3O[C@@H](C(=O)O)[C@@H](O)[C@H](O)[C@@H]3O)cc2)[C@H](O)[C@H](C)O1
37 | 2.21 | – | COc1cccc2c1C(=O)c1c(O)c3c(c(O)c1C2=O)C[C@@](O)(C(=O)CO)C[C@@H]3O[C@H]1C[C@@H](NC(=O)OCc2ccc(O[C@@H]3O[C@@H](C(=O)O)[C@@H](O)[C@H](O)[C@@H]3O)c([N+](=O)[O-])c2)[C@H](O)[C@H](C)O1
– | 5.5 | – | COC(=O)[C@@H]1O[C@@H](Oc2ccccc2COC(=O)N[C@@H]2C[C@H](O[C@H]3C[C@](O)(C(C)=O)Cc4c(O)c5c(c(O)c43)C(=O)c3c(OC)cccc3C5=O)O[C@@H](C)[C@H]2O)[C@@H](OC(C)=O)[C@@H](OC(C)=O)[C@@H]1OC(C)=O
